Data taken from ChEMBL document CHEMBL1122098, “2-Amino-4,7-dimethoxyindan derivatives: synthesis and assessment of dopaminergic and cardiovascular actions” (1982).

Legend:
Format in all cases: functional
[1] = Tested for the ratio between rat rotation and the potency to apomorphine
How it was run: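 Rats with unilateral substantia nigra 6-hydroxydopamine lesions (6 µg in 3 µl). HCl salts in saline given sc, screened at 2 mg/kg; contralateral turns recorded automatically for at least 1 h as turns per hour. Dose-response curves used 4-5 animals; potency ratio to apomorphine with 95% CI calculated over 60 min after dosing.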

Rattus norvegicus [2] = species: Rattus norvegicus; assay: Tested for the alteration in rat CNS transmitter synthesis by […] of 5-HTP from olfactory tubercle; parameters: concentration or dose not given beside the values
How it was run: (§1)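 Rat in vivo synthesis-index model (Carlsson): test compound 4.0 mg/kg sc given 30 min before GBL 750 mg/kg ip in distilled water; apomorphine 4.0 mg/kg sc 5 min before GBL. Five min after GBL, NSD 1015 100 mg/kg ip in saline; decapitation 30 min later. Dopa in caudate nucleus and 5-HTP in olfactory tubercle measured, expressed as percent of saline+GBL control; p < 0.05 criterion.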

Rattus norvegicus [3] = species: Rattus norvegicus; assay: Tested for the alteration in rat CNS transmitter synthesis by […] of Dopa from caudate nucleus; parameters: concentration or dose not given beside the values; how it was run: as §1
Felis catus [4] = assay: Tested for the change in heart rate after administration in cat
How it was run: (§2)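 Cats 2-4 kg, either sex, anesthetized with pentobarbital sodium 30 mg/kg ip, pretreated with atropine sulfate 0.2 mg/kg iv. Compounds in saline given as iv bolus via femoral catheter. Blood pressure and heart rate recorded. Right cardioaccelerator nerve stimulated at 2 Hz, 5-ms pulses, 20–25 V supramaximal; inhibition of the positive chronotropic response measured, with ED50 calculated. Haloperidol 100 µg/kg iv given beforehand for blockade.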

Felis catus [5] = assay: Tested for the percent change in blood pressure after administration in cat; how it was run: as §2
Felis catus [6] = species: Felis catus; assay: Tested for the inhibition of cardioaccelerator nerves in cat; conditions: read-out: ID50 (the source's name); how it was run: as §2

Row | SMILES | Ratio [1] | Control (Rattus norvegicus [2]) [%] | Control (Rattus norvegicus [3]) [%] | HR (Felis catus [4]) [beats min-1] | BP change (Felis catus [5]) [%] | ED50 (Felis catus [6]) [µmol/kg]
1 | CNC1CCc2c(OC)ccc(OC)c2C1 (configuration not stated) | 3.9 | 33.2 | 103.8 |  |  | 
2 | COc1ccc(OC)c2c1CC(N(C)C)C2 | 0.019 |  |  | 3.2 | 51.8 | 1.16
3 | CNC1Cc2c(OC)ccc(OC)c2C1 | 8.2 | 94.7 | 67.9 | 2.5 | 28.1 | 1.23
4 | CN1CCc2cccc3c2[C@H]1Cc1ccc(O)c(O)c1-3 [APOMORPHINE] | 1 |  | 18.3 |  |  | 0.103
5 | CCCNC1Cc2c(OC)ccc(OC)c2C1 | 7.4 | 104.7 | 79.1 | -3.2 | 0.7 | 1.1
6 | COc1ccc(OC)c2c1CC(NC(C)C)C2 |  |  |  | 0 | 3.8 | 1.1
7 | COc1ccc(OC)c2c1CC(N)C2 | 8.7 | 109.7 | 94 | 0 | 6.3 | 1.55
8 | CCCN(CCC)C1Cc2c(OC)ccc(OC)c2C1 | 0.13 | 51.5 | 31.8 | -6.4 | -16.6 | 0.107
